Activity calls are given as the source filed them. No cut-off for these calls is given here. Where a SMILES comes first, the peptide text is derived from it.

For the first assay, the target named is BCL2L1/BAD (Homo sapiens, UniProt Q07817). The assay is described as follows: Inhibition of BAD/His-SUMO tagged BCL-XL (1 to 209 residues; missing 27 to 82 residues) (unknown origin) overexpressed in Escherichia coli BL21 protein-protein interaction by fluorescence anisotropy competition assay. The gist of the method: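 Final conditions: 200 nM BCL-xL, 50 nM tracer, 20 mM Tris, 150 mM NaCl, pH 7.6, 20 °C, with peptide titrated. Tracer Kd for BCL-xL was determined beforehand by direct titration (6 nM-125 μM protein).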
Sequence of BCL2L1/BAD (Q92934 whole entry, the tested form may be a part): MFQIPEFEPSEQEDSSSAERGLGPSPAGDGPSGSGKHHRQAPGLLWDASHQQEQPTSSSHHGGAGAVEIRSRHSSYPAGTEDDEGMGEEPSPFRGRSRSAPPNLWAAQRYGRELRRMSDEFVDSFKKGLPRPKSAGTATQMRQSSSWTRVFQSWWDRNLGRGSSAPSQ
Sequence of BCL2L1/BAD (Q07817 whole entry, the tested form may be a part): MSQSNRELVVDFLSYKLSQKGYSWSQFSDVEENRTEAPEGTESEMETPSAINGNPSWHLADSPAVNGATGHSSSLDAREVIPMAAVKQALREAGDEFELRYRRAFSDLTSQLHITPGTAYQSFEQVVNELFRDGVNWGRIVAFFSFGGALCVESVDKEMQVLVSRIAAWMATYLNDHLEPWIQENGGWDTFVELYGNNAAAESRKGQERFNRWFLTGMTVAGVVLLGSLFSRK
Consider `CSCC[C@H](NC(=O)[C@H](CCCNC(=N)N)NC(=O)[C@H](CCCNC(=N)N)NC(=O)[C@H](CC(C)C)NC(=O)[C@H](CCC(=O)O)NC(=O)[C@H](CCCNC(=N)N)NC(=O)CNC(=O)[C@H](Cc1ccc(O)cc1)NC(=O)[C@H](CCCNC(=N)N)NC(=O)[C@H](CCC(N)=O)NC(=O)[C@H](C)NC(=O)[C@H](C)NC(=O)[C@H](Cc1c[nH]c2ccccc12)NC(=O)[C@H](CC(C)C)NC(=O)[C@H](CC(N)=O)NC(C)=O)C(=O)N[C@@H](CO)C(=O)N[C@@H](CC(=O)O)C(=O)N[C@@H](CCC(=O)O)C(=O)N[C@@H](Cc1ccccc1)C(=O)N[C@H](C(=O)N[C@@H](CC(=O)O)C(=O)N[C@@H](CO)C(=O)N[C@@H](Cc1ccccc1)C(=O)N[C@@H](CCCCN)C(=O)N[C@@H](CCCCN)C(N)=O)C(C)C`, for which the IC50 is 0.2 µM.

As for `CSCC[C@H](NC(=O)[C@@H]1CS2=S(C[C@H](NC(=O)CNC(=O)[C@H](Cc3ccc(O)cc3)NC(=O)[C@H](CCCNC(=N)N)NC(C)=O)C(=O)N[C@@H](CCC(=O)O)C(=O)N[C@@H](CC(C)C)C(=O)N[C@@H](CCCNC(=N)N)C(=O)N1)C(=O)NC2=O)C(=O)N[C@@H](CO)C(=O)N[C@@H](CC(=O)O)C(=O)N[C@@H](CCC(=O)O)C(=O)N[C@@H](Cc1ccccc1)C(=O)N[C@H](C(=O)N[C@@H](CC(=O)O)C(=O)N[C@@H](CO)C(=O)N[C@@H](Cc1ccccc1)C(=O)N[C@@H](CCCCN)C(=O)N[C@@H](CCCCN)C(N)=O)C(C)C` (stereo partly specified), the IC50 is more than 50 µM.

Molecule `CSCC[C@H](NC(=O)[C@H](CCCNC(=N)N)NC(=O)[C@H](CCCNC(=N)N)NC(=O)[C@H](CC(C)C)NC(=O)[C@H](CCC(=O)O)NC(=O)[C@H](CCCNC(=N)N)NC(=O)CNC(=O)[C@H](Cc1ccc(O)cc1)NC(=O)[C@H](CCCNC(=N)N)NC(C)=O)C(=O)N[C@@H](CO)C(=O)N[C@H]1CS2=S(C[C@@H](C(=O)N[C@@H](CO)C(=O)N[C@@H](Cc3ccccc3)C(=O)N[C@@H](CCCCN)C(=O)N[C@@H](CCCCN)C(N)=O)NC(=O)[C@H](C(C)C)NC(=O)[C@H](Cc3ccccc3)NC(=O)[C@H](CCC(=O)O)NC1=O)C(=O)NC2=O` (stereo partly specified) had an IC50 of more than 50 µM.

`CSCC[C@H](NC(=O)[C@H](CCCNC(=N)N)NC(=O)[C@H](CCCNC(=N)N)NC(=O)[C@H](CC(C)C)NC(=O)[C@@H]1CS2=S(C[C@H](NC(C)=O)C(=O)N[C@@H](Cc3ccc(O)cc3)C(=O)NCC(=O)N[C@@H](CCCNC(=N)N)C(=O)N1)C(=O)NC2=O)C(=O)N[C@@H](CO)C(=O)N[C@@H](CC(=O)O)C(=O)N[C@@H](CCC(=O)O)C(=O)N[C@@H](Cc1ccccc1)C(=O)N[C@H](C(=O)N[C@@H](CC(=O)O)C(=O)N[C@@H](CO)C(=O)N[C@@H](Cc1ccccc1)C(=O)N[C@@H](CCCCN)C(=O)N[C@@H](CCCCN)C(N)=O)C(C)C` (stereo partly specified) displayed an IC50 of 5.5 µM.

Regarding `CSCC[C@H](NC(=O)[C@H](CCCNC(=N)N)NC(=O)[C@@H]1CS2=S(C[C@H](NC(=O)[C@H](Cc3ccc(O)cc3)NC(=O)[C@H](CCCNC(=N)N)NC(C)=O)C(=O)N[C@@H](CCCNC(=N)N)C(=O)N[C@@H](CCC(=O)O)C(=O)N[C@@H](CC(C)C)C(=O)N1)C(=O)NC2=O)C(=O)N[C@@H](CO)C(=O)N[C@@H](CC(=O)O)C(=O)N[C@@H](CCC(=O)O)C(=O)N[C@@H](Cc1ccccc1)C(=O)N[C@H](C(=O)N[C@@H](CC(=O)O)C(=O)N[C@@H](CO)C(=O)N[C@@H](Cc1ccccc1)C(=O)N[C@@H](CCCCN)C(=O)N[C@@H](CCCCN)C(N)=O)C(C)C` (stereo partly specified), the IC50 was more than 50 µM.

For the molecule `CSCC[C@@H]1NC(=O)[C@H](CCCNC(=N)N)NC(=O)[C@@H](NC(=O)[C@H](CC(C)C)NC(=O)[C@H](CCC(=O)O)NC(=O)[C@H](CCCNC(=N)N)NC(=O)CNC(=O)[C@H](Cc2ccc(O)cc2)NC(=O)[C@H](CCCNC(=N)N)NC(C)=O)CS2=S(C[C@@H](C(=O)N[C@@H](CCC(=O)O)C(=O)N[C@@H](Cc3ccccc3)C(=O)N[C@H](C(=O)N[C@@H](CC(=O)O)C(=O)N[C@@H](CO)C(=O)N[C@@H](Cc3ccccc3)C(=O)N[C@@H](CCCCN)C(=O)N[C@@H](CCCCN)C(N)=O)C(C)C)NC(=O)[C@H](CO)NC1=O)C(=O)NC2=O` (stereo partly specified), the IC50 was more than 50 µM.

For `CSCC[C@H](NC(=O)[C@H](CCCNC(=N)N)NC(=O)[C@H](CCCNC(=N)N)NC(=O)[C@H](CC(C)C)NC(=O)[C@H](CCC(=O)O)NC(=O)[C@H](CCCNC(=N)N)NC(=O)CNC(=O)[C@H](Cc1ccc(O)cc1)NC(=O)[C@H](CCCNC(=N)N)NC(C)=O)C(=O)N[C@H]1CS2=S(C[C@@H](C(=O)N[C@@H](CC(=O)O)C(=O)N[C@@H](CO)C(=O)N[C@@H](Cc3ccccc3)C(=O)N[C@@H](CCCCN)C(=O)N[C@@H](CCCCN)C(N)=O)NC(=O)[C@H](Cc3ccccc3)NC(=O)[C@H](CCC(=O)O)NC(=O)[C@H](CC(=O)O)NC1=O)C(=O)NC2=O` (stereo partly specified), the IC50 was more than 50 µM.

On to `CSCC[C@H](NC(=O)[C@H](CCCNC(=N)N)NC(=O)[C@H](CCCNC(=N)N)NC(=O)[C@H](CC(C)C)NC(=O)[C@H](CCC(=O)O)NC(=O)[C@H](CCCNC(=N)N)NC(=O)CNC(=O)[C@H](Cc1ccc(O)cc1)NC(=O)[C@H](CCCNC(=N)N)NC(C)=O)C(=O)N[C@@H](CO)C(=O)N[C@@H](CC(=O)O)C(=O)N[C@H]1CS2=S(C[C@@H](C(=O)N[C@@H](Cc3ccccc3)C(=O)N[C@@H](CCCCN)C(=O)N[C@@H](CCCCN)C(N)=O)NC(=O)[C@H](CC(=O)O)NC(=O)[C@H](C(C)C)NC(=O)[C@H](Cc3ccccc3)NC1=O)C(=O)NC2=O` (stereo partly specified), for which the half-maximal inhibitory concentration (IC50) was more than 50 µM.

`CSCC[C@H](NC(=O)[C@H](CCCNC(=N)N)NC(=O)[C@H](CCCNC(=N)N)NC(=O)[C@H](CC(C)C)NC(=O)[C@H](CS)NC(=O)[C@H](CCCNC(=N)N)NC(=O)CNC(=O)[C@H](Cc1ccc(O)cc1)NC(=O)[C@H](CS)NC(C)=O)C(=O)N[C@@H](CO)C(=O)N[C@@H](CC(=O)O)C(=O)N[C@@H](CCC(=O)O)C(=O)N[C@@H](Cc1ccccc1)C(=O)N[C@H](C(=O)N[C@@H](CC(=O)O)C(=O)N[C@@H](CO)C(=O)N[C@@H](Cc1ccccc1)C(=O)N[C@@H](CCCCN)C(=O)N[C@@H](CCCCN)C(N)=O)C(C)C` (Ac-CYGRCLRRMSDEFVDSFKK-NH2): the IC50 worked out at 5.1 µM.

`CSCC[C@H](NC(=O)[C@H](CCCNC(=N)N)NC(=O)[C@H](CS)NC(=O)[C@H](CC(C)C)NC(=O)[C@H](CCC(=O)O)NC(=O)[C@H](CCCNC(=N)N)NC(=O)[C@H](CS)NC(=O)[C@H](Cc1ccc(O)cc1)NC(=O)[C@H](CCCNC(=N)N)NC(C)=O)C(=O)N[C@@H](CO)C(=O)N[C@@H](CC(=O)O)C(=O)N[C@@H](CCC(=O)O)C(=O)N[C@@H](Cc1ccccc1)C(=O)N[C@H](C(=O)N[C@@H](CC(=O)O)C(=O)N[C@@H](CO)C(=O)N[C@@H](Cc1ccccc1)C(=O)N[C@@H](CCCCN)C(=O)N[C@@H](CCCCN)C(N)=O)C(C)C` (Ac-RYCRELCRMSDEFVDSFKK-NH2) returned an IC50 of 11.8 µM.

The molecule `CSCC[C@H](NC(=O)[C@H](CS)NC(=O)[C@H](CCCNC(=N)N)NC(=O)[C@H](CC(C)C)NC(=O)[C@H](CCC(=O)O)NC(=O)[C@H](CS)NC(=O)CNC(=O)[C@H](Cc1ccc(O)cc1)NC(=O)[C@H](CCCNC(=N)N)NC(C)=O)C(=O)N[C@@H](CO)C(=O)N[C@@H](CC(=O)O)C(=O)N[C@@H](CCC(=O)O)C(=O)N[C@@H](Cc1ccccc1)C(=O)N[C@H](C(=O)N[C@@H](CC(=O)O)C(=O)N[C@@H](CO)C(=O)N[C@@H](Cc1ccccc1)C(=O)N[C@@H](CCCCN)C(=O)N[C@@H](CCCCN)C(N)=O)C(C)C` (Ac-RYGCELRCMSDEFVDSFKK-NH2) returned an IC50 of 6.8 µM.

On to `CSCC[C@H](NC(=O)[C@H](CCCNC(=N)N)NC(=O)[C@H](CS)NC(=O)[C@H](CC(C)C)NC(=O)[C@H](CCC(=O)O)NC(=O)[C@H](CCCNC(=N)N)NC(=O)CNC(=O)[C@H](Cc1ccc(O)cc1)NC(=O)[C@H](CCCNC(=N)N)NC(C)=O)C(=O)N[C@@H](CO)C(=O)N[C@@H](CS)C(=O)N[C@@H](CCC(=O)O)C(=O)N[C@@H](Cc1ccccc1)C(=O)N[C@H](C(=O)N[C@@H](CC(=O)O)C(=O)N[C@@H](CO)C(=O)N[C@@H](Cc1ccccc1)C(=O)N[C@@H](CCCCN)C(=O)N[C@@H](CCCCN)C(N)=O)C(C)C` (Ac-RYGRELCRMSCEFVDSFKK-NH2), for which the IC50 is more than 50 µM.

As for `CSCC[C@H](NC(=O)[C@H](CCCNC(=N)N)NC(=O)[C@H](CCCNC(=N)N)NC(=O)[C@H](CC(C)C)NC(=O)[C@H](CCC(=O)O)NC(=O)[C@H](CCCNC(=N)N)NC(=O)CNC(=O)[C@H](Cc1ccc(O)cc1)NC(=O)[C@H](CCCNC(=N)N)NC(C)=O)C(=O)N[C@@H](CS)C(=O)N[C@@H](CC(=O)O)C(=O)N[C@@H](CCC(=O)O)C(=O)N[C@@H](Cc1ccccc1)C(=O)N[C@@H](CS)C(=O)N[C@@H](CC(=O)O)C(=O)N[C@@H](CO)C(=O)N[C@@H](Cc1ccccc1)C(=O)N[C@@H](CCCCN)C(=O)N[C@@H](CCCCN)C(N)=O` (Ac-RYGRELRRMCDEFCDSFKK-NH2), the IC50 was 2.9 µM.

`CSCC[C@H](NC(=O)[C@H](CCCNC(=N)N)NC(=O)[C@H](CCCNC(=N)N)NC(=O)[C@H](CC(C)C)NC(=O)[C@H](CCC(=O)O)NC(=O)[C@H](CCCNC(=N)N)NC(=O)CNC(=O)[C@H](Cc1ccc(O)cc1)NC(=O)[C@H](CCCNC(=N)N)NC(C)=O)C(=O)N[C@@H](CO)C(=O)N[C@@H](CS)C(=O)N[C@@H](CCC(=O)O)C(=O)N[C@@H](Cc1ccccc1)C(=O)N[C@H](C(=O)N[C@@H](CS)C(=O)N[C@@H](CO)C(=O)N[C@@H](Cc1ccccc1)C(=O)N[C@@H](CCCCN)C(=O)N[C@@H](CCCCN)C(N)=O)C(C)C` (Ac-RYGRELRRMSCEFVCSFKK-NH2): the IC50 was more than 50 µM.

As to `CSCC[C@H](NC(=O)[C@H](CCCNC(=N)N)NC(=O)[C@H](CCCNC(=N)N)NC(=O)[C@H](CC(C)C)NC(=O)[C@H](CCC(=O)O)NC(=O)[C@H](CCCNC(=N)N)NC(=O)CNC(=O)[C@H](Cc1ccc(O)cc1)NC(=O)[C@H](CCCNC(=N)N)NC(C)=O)C(=O)N[C@@H](CO)C(=O)N[C@@H](CC(=O)O)C(=O)N[C@@H](CS)C(=O)N[C@@H](Cc1ccccc1)C(=O)N[C@H](C(=O)N[C@@H](CC(=O)O)C(=O)N[C@@H](CS)C(=O)N[C@@H](Cc1ccccc1)C(=O)N[C@@H](CCCCN)C(=O)N[C@@H](CCCCN)C(N)=O)C(C)C` (Ac-RYGRELRRMSDCFVDCFKK-NH2), the IC50 turned out to be 4.5 µM.

Another assay deals with Induced myeloid leukemia cell differentiation protein Mcl-1/BH3-interacting domain death agonist (Homo sapiens) (UniProt Q07820+P55957). The assay is described as follows: Inhibition of BID/MCL-1 interaction (unknown origin) by fluorescence anisotropy competition assay. In kind it is protein assay. A general note: In fluorescence polarisation assays a small probe gives low polarisation when free and higher when bound to something large.
Sequence of Induced myeloid leukemia cell differentiation protein Mcl-1/BH3-interacting domain death agonist (Homo sapiens) (P55957 whole entry, looked up, the tested form may be a part): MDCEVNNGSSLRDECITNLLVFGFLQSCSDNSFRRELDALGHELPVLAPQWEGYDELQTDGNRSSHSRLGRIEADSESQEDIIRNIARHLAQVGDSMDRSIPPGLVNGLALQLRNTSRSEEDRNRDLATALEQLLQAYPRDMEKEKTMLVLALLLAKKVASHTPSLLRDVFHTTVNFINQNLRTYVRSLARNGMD
Sequence of Induced myeloid leukemia cell differentiation protein Mcl-1/BH3-interacting domain death agonist (Homo sapiens) (Q07820 whole entry, looked up, the tested form may be a part): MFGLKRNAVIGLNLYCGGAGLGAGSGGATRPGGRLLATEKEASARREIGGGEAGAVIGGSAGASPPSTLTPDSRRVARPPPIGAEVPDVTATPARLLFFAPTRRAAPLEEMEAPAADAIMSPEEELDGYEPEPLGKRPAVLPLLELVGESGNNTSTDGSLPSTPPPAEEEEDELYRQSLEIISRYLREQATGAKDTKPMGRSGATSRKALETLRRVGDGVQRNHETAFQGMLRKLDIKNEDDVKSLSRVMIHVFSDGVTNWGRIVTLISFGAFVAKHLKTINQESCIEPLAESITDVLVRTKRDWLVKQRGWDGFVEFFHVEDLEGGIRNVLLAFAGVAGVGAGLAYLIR
As for `CSCC[C@H](NC(=O)[C@H](CCCNC(=N)N)NC(=O)[C@H](CCCNC(=N)N)NC(=O)[C@H](CC(C)C)NC(=O)[C@H](CCC(=O)O)NC(=O)[C@H](CCCNC(=N)N)NC(=O)CNC(=O)[C@H](Cc1ccc(O)cc1)NC(=O)[C@H](CCCNC(=N)N)NC(=O)[C@H](CCC(N)=O)NC(=O)[C@H](C)NC(=O)[C@H](C)NC(=O)[C@H](Cc1c[nH]c2ccccc12)NC(=O)[C@H](CC(C)C)NC(=O)[C@H](CC(N)=O)NC(C)=O)C(=O)N[C@@H](CO)C(=O)N[C@@H](CC(=O)O)C(=O)N[C@@H](CCC(=O)O)C(=O)N[C@@H](Cc1ccccc1)C(=O)N[C@H](C(=O)N[C@@H](CC(=O)O)C(=O)N[C@@H](CO)C(=O)N[C@@H](Cc1ccccc1)C(=O)N[C@@H](CCCCN)C(=O)N[C@@H](CCCCN)C(N)=O)C(C)C`, the inhibition entry is “inactive”.

The term IC50 denotes the concentration that gives 50% inhibition.

Values taken from ChEMBL document CHEMBL5344414, “Maleimide constrained BAD BH3 domain peptides as BCL-xL Inhibitors: A versatile approach to rapidly identify sites compatible with peptide constraining” (Bioorg Med Chem Lett, 2023).
